In ChEMBL document CHEMBL2390869, “Evolution of novel tricyclic CRTh2 receptor antagonists from a (E)-2-cyano-3-(1H-indol-3-yl)acrylamide scaffold” (Bioorg Med Chem Lett, 2013):

Experiments:
[1] = biological target: T1, Prostaglandin D2 receptor 2 (Homo sapiens, UniProt Q9Y5Y4); experiment: Displacement of [3H]PGD2 from human CRTh2 receptor
T1 sequence (Q9Y5Y4 whole entry): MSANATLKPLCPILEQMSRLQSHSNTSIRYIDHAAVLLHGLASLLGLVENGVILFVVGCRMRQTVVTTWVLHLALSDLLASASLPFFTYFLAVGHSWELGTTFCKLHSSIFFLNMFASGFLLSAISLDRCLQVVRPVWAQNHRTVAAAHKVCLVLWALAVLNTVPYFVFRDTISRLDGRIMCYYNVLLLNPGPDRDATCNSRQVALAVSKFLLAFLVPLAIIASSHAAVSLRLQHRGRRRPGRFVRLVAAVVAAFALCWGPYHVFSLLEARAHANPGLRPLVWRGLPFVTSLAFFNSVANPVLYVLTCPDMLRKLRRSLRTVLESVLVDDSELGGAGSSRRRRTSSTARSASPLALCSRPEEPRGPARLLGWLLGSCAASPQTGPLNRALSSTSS
How it was run: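 Human CRTh2 binding assay run in assay buffer. IC50 reported as the mean of at least three experiments.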

[2] = biological target: T1, Prostaglandin D2 receptor 2; experiment: Antagonist activity at PGD2-induced human CRTh2 receptor activation expressed in HEK293 cells assessed as intracellular Ca2+ liberation by FLIPR assay; format: functional, cell-based
How it was run: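 HEK-293 cells stably expressing human CRTh2 were stimulated with PGD2. Antagonism of intracellular Ca2+ liberation was read by FLIPR. IC50 is the mean of at least three experiments.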

IC50 [1]	IC50 [2]	Structure (SMILES)
50 nM	–	CN(C(=O)/C(C#N)=C/c1cn(CC(=O)O)c2c(Cl)cccc12)c1ccccc1
4400 nM	–	O=C(O)Cn1cc(/C=C/C(=O)Nc2ccccc2)c2ccccc21
490 nM	–	O=C(O)Cn1c2ccccc2c2cc(C(=O)Nc3ccccc3)ccc21
500 nM	600 nM	N#C/C(=C\c1cn(CC(=O)O)c2ccccc12)C(=O)Nc1cccc(Br)c1
10 nM	–	CN(C(=O)/C(C#N)=C/c1cn(CC(=O)O)c2cccc(F)c12)c1ccccc1
30 nM	–	N#C/C(=C\c1cn(CC(=O)O)c2ccccc12)C(=O)N(Cc1ccccc1)c1ccccc1
7 nM	–	N#C/C(=C\c1cn(CC(=O)O)c2ccccc12)C(=O)N1Cc2ccccc2Cc2ccccc21
430 nM	–	O=C(O)Cn1c2c(c3ccccc31)CN(C(=O)Nc1ccccc1)CC2
7 nM	–	CN(C(=O)/C(C#N)=C/c1cn(CC(=O)O)c2ccc(Cl)cc12)c1ccccc1
20 nM	–	CCCCN(C(=O)/C(C#N)=C/c1cn(CC(=O)O)c2ccccc12)c1ccccc1
430 nM	–	N#C/C(=C\c1cn(CC(=O)O)c2ccccc12)C(=O)Nc1ccccc1
100 nM	–	CN(C(=O)/C(C#N)=C/c1cn(CC(=O)O)c2c(F)cccc12)c1ccccc1
30 nM	–	N#C/C(=C\c1cn(CC(=O)O)c2ccccc12)C(=O)N(c1ccccc1)C1CCCCC1
10 nM	–	Cc1cccc2c1c(/C=C(\C#N)C(=O)N(C)c1ccccc1)cn2CC(=O)O
145 nM	–	O=C(O)Cn1c2c(c3ccccc31)CC(C(=O)Nc1ccccc1)CC2 (racemic)
510 nM	–	C/C(=C(/C#N)C(=O)Nc1ccccc1)c1cn(CC(=O)O)c2ccccc12
